Compound activity from PubChem.
Shown are actives, neighbours in structure and some others; about 2.1% of the full set was active somewhere.
APJ agonist = agonists of human apelin receptor APJ, primary screen, CHO-K1 cells, PathHunter beta-arrestin, luminescence; activation, % at 20 µM; P35414; actives 0.11% (n = 330,000); AID 2520, 2010; 0% DMSO wells, 100% apelin;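 active = activation more than six SD over the plate average, tested at 20 µM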
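Material: engineered CHO-K1 APJ arrestin reporter cells; amount: 1000 CHO-K1 reporter cells seeded per well; incubation: compound stimulation 90 min at 25 °C, detection 60 min; signal: luminescent beta-gal fragment complementation, chemiluminescent substrate; read-out basis: APJ agonist activity; controls: DMSO-only wells as negative, 10 nM Apelin-13 as positive control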
APJ antag = antagonists of human apelin receptor APJ, primary screen, CHO-K1 cells, beta-arrestin complementation, luminescence; P35414; inhibition, % at 20 µM; actives 0.32% (n = 330,000); AID 2521, 2010;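 active = inhibition above about 40% at 20 µM, limit read from the data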;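 note: cells challenged with 10 nM apelin-13 agonist together with compound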
CXCR6 block = CXCR6 receptor inhibitors, primary screen, cell-based, beta-arrestin, luminescence, CHO-K1 PathHunter, 1536-well. AID 602244, 2012. actives 0.36% (n = 360,000). inhibition, % at 20 µM; in the data active = inhibition above about 34%, passing the limit was not always enough;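 note: antagonist mode with CXCL16 agonist at 10 nM final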
EBI2 block = EBI2 receptor antagonists, beta-arrestin recruitment, primary screen, cell-based, luminescence, 7a,25-OHC stimulation, uHTS; 7a,25-OHC stimulated; inhibition, % at 5 µM; actives 0.81% (n = 360,000); AID 651636, 2012; in the data active = inhibition above about 38%;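 note: enzyme fragment complementation signal reports receptor beta-arrestin coupling in cells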
Target sequence (P32249 whole entry, looked up, the tested form may be a part): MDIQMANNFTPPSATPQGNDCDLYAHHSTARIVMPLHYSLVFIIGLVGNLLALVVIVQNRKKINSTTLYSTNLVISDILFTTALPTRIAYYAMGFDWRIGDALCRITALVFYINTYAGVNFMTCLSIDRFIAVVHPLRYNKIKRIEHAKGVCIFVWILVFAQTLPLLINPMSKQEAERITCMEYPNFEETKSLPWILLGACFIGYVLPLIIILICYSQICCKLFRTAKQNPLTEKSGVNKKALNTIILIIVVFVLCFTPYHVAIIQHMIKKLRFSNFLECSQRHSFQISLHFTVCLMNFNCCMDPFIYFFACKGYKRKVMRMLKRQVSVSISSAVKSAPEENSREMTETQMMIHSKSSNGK
m5-HT2A agonist = mouse Htr2a agonists via beta-arrestin recruitment, primary screen, cell-based, luminescence; CHO-K1 mHTR2A beta-arrestin complementation; percent of 30 µM serotonin response; activation, % at 7.6 µM; actives 0.66% (n = 360,000); AID 624169, 2012;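 active = activation above a run cutoff, the mean activation of all tested compounds plus 3 SD, cut at about 14% in these data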
CCR6 antag = CCR6 receptor antagonists, primary screen, cell-based, CHO-K1, luminescence, beta-arrestin, uHTS; CHO-K1 CCR6 PathHunter beta-arrestin, CCL20-stimulated; inhibition, % at 20 µM; actives 0.49% (n = 340,000); AID 493098, 2011;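 active = compounds whose inhibition of the agonist-driven luminescence signal at 20 µM reaches about 50%, limit read from the data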;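 note: cells stimulated with CCL20 at 14 nM final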
OPRM1 ag = OPRM1 agonists via beta-arrestin recruitment, confirmation, counter-screen for mouse HTR2A agonist project, cell-based, luminescence, single concentration; activation, % at 9.3 µM; U2OS OPRM1 beta-arrestin PathHunter; DMSO 0%, DAMGO 9.3 µM 100%; actives 5.3% (n = 2,300); shares compounds with m5-HT2A agonist;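 active = mean activation above the mean of DMSO-only wells plus 3 SD, cut at about 0.5% in these data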
HTR2A ag conf = mouse HTR2A agonists, beta-arrestin recruitment, confirmation, cell-based, luminescence, CHO-K1 PathHunter, triplicate; shares compounds with m5-HT2A agonist; DMSO 0%, 30 µM serotonin 100%; actives 19% (n = 2,300); activation, % at 7.6 µM;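 active = mean activation across triplicates above the hit threshold derived in the original primary screen, cut at about 15% in these data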
Hits are given with their value; i = inactive; nt = no result given.

SMILES	APJ agonist	APJ antag	CXCR6 block	EBI2 block	m5-HT2A agonist	CCR6 antag	OPRM1 ag	HTR2A ag conf
COc1ccc(CCNCc2ccccc2F)cc1OC	i	i	i	i	17	i	i	i
O=P(CN1CCN(c2ccccc2)CC1)(N1CCCCC1)N1CCCCC1	i	i	i	i	14	i	i	20
N#Cc1c(/N=C/C2C(=O)NC(=S)NC2=O)sc2c1CCCC2	i	i	i	i	15	i	i	36
c1ccc2nc(N3CCNCC3)ccc2c1	i	i	i	i	51	i	i	38
CCN(CC)C(=O)COc1cc(C)cc2oc(=O)c3c(c12)CCCC3	i	i	i	i	14	i	i	i
CCN1CCN(C(=O)COc2ccc(S(=O)(=O)Nc3ccc(Cl)cc3)cc2)CC1	i	i	i	i	i	i	nt	nt
NCC(O)c1cc(O)c(O)cc1F (stereo unspecified)	i	i	i	i	56	i	i	149
Nc1ccccc1C(=O)OCCOc1ccccc1	i	i	i	i	i	i	nt	nt
CCOc1ccc(CN2CCN(C(=O)Cc3ccccc3)CC2)cc1	i	i	i	i	i	i	nt	nt
COc1ccccc1CNCCc1ccc(F)cc1	i	i	i	i	32	i	i	i
Clc1cccc(C2NCCc3[nH]cnc32)c1 (stereo unspecified)	i	i	i	i	i	i	nt	nt
CC(=O)Nc1ccc(OC(=O)N(C)c2ccc(C)cc2)cc1	i	i	i	i	i	i	nt	nt
COc1ccc(CCNCc2ccccc2F)cc1	i	i	i	i	i	i	nt	nt
Cc1cccc(C)c1OP(N)(=O)Oc1c(C)cccc1C	i	i	i	i	18	i	i	i
COc1ccccc1CNCCc1cccc(Cl)c1	nt	nt	i	i	43	nt	i	21
CCN(CC)C(=O)c1ccc(NC(=O)c2cccc(S(=O)(=O)N3CCN(C)CC3)c2)cc1	i	i	i	i	i	i	nt	nt
CCCN(CCC)C(=O)Cc1c(-c2ccc(Cl)cc2)nc2c(Cl)cc(Cl)cn12	i	i	i	i	15	i	i	i
COc1cc(C[C@@H](C)N)c(OC)cc1I	i	i	i	i	61	i	i	26
Fc1cccc(CNCCc2c[nH]c3ccccc23)c1	i	i	i	i	35	i	i	39
CN(C)c1ccc(C=C(C#N)C#N)cc1	i	i	i	i	i	i	nt	nt
CC(N)Cc1c[nH]c2c1ccc1ccccc12 (stereo unspecified)	i	i	i	i	i	i	nt	nt
O=C(c1cc(Br)ccc1Cl)N1CCC2(CC1)OCCO2	i	i	i	i	i	i	nt	nt
CCOC(=O)c1c(/N=C/C2C(=O)NC(=S)NC2=O)sc2c1CCC2	nt	nt	i	i	i	i	nt	nt
CC1OC(OC2C=C3CCC4C(CCC5(C)C(c6ccc(=O)oc6)CCC45O)C3(C)CC2)C(O)C(OC2OC(CO)C(O)C(O)C2O)C1O (stereo unspecified)	nt	nt	i	i	15	i	6.9	i
CCCN(CCC)[C@@H]1CCc2cccc(O)c2C1	i	i	i	i	58	i	0.8	126
SMILES	APJ agonist	APJ antag	CXCR6 block	EBI2 block	m5-HT2A agonist	CCR6 antag	OPRM1 ag	HTR2A ag conf
CN1CCC(c2c[nH]c3ccc(O)cc23)CC1	nt	nt	i	i	50	i	i	32
O=C(O)c1nn(Cc2ccc(Cl)cc2)c2ccccc12	nt	nt	i	i	15	nt	i	i
C=CCn1c(O)c(C(C)=Nc2ccc(C(=O)OCC)cc2)c(=O)[nH]c1=O	i	i	i	i	i	i	nt	nt
COc1cc(CN2CCN(C(=O)COc3ccccc3)CC2)cc(OC)c1OC	i	i	i	i	i	i	nt	nt
COC(COC(N)=O)C1=C(N2CC2)C(=O)C(C)=C(N2CC2)C1=O (stereo unspecified)	nt	nt	i	i	i	i	nt	nt
O=c1[nH]c2ccccc2n1C1CCN(C(c2cccs2)c2nnnn2-c2ccc3c(c2)OCCO3)CC1 (stereo unspecified)	nt	nt	i	i	14	nt	nt	17
COc1ccc2[nH]cc(CCN(C)C)c2c1	i	i	i	i	49	i	i	36
O=C(C(=O)N1CCOCC1)c1cn(CCCOc2ccccc2)c2ccccc12	i	i	i	i	i	i	nt	nt
CC1CCCN(C(=O)CCl)C1 (stereo unspecified)	i	i	i	i	i	i	nt	nt
CC(O)CNc1ccc([N+](=O)[O-])c2cccnc12 (stereo unspecified)	i	i	i	i	i	i	nt	nt
O=C1CN=C(c2cccc(Br)c2)c2cc(Br)ccc2N1	i	i	i	i	i	i	nt	nt
CN1CCc2cc(O)cc3c2[C@H]1Cc1ccc(O)c(O)c1-3	i	i	i	i	57	i	i	152
CC12CN3CC(c4ccccc4)(CN(C1)C31CCCCC1)C2=O	i	i	i	i	16	i	i	i
Cc1ccc(-c2cc(-c3ccc(C)cc3)[n+](C)o2)cc1	nt	nt	i	i	i	i	nt	nt
O=C(O)c1nn(Cc2ccc(Cl)cc2Cl)c2ccccc12	i	i	i	i	i	i	nt	nt
NCCNc1ccc([N+](=O)[O-])c2cccnc12	i	i	i	i	22	i	i	i
CCCN1CCc2cc(O)cc3c2[C@H]1Cc1ccc(O)c(O)c1-3	i	i	i	i	48	i	i	171
O=c1[nH]c2ccccc2n1C1CCN(C(c2ccccc2OC(F)(F)F)c2nnnn2-c2ccc3c(c2)OCCO3)CC1 (stereo unspecified)	nt	nt	i	i	15	nt	nt	i
Cc1cccc(OCC(=O)N2CCN(Cc3ccncc3)CC2)c1	i	i	i	i	i	i	nt	nt
CCC1(CC)C(=O)C=CNC1=O	i	i	i	i	40	i	i	i
CNC(=O)O/N=C(\C)Cc1nnn(-c2cc(C)on2)n1	i	i	i	i	i	i	nt	nt
O=C(O)c1ccc(NC(=O)N2C[C@H]3C[C@@H](C2)c2cccc(=O)n2C3)cc1	i	i	i	i	i	i	nt	nt
C=CCNC(=O)c1c(N)n(Cc2ccco2)c2nc3ccccc3nc12	i	i	i	i	i	i	nt	nt
